{"source": "ChEMBL document CHEMBL5712884", "about": "“S-Adenosyl-L-methionine-competitive inhibitors of the histone methyltransferase EZH2 induce autophagy and enhance drug sensitivity in cancer cells” (Anticancer Drugs, 2015)", "key": {"MDA-MB-231 [1]": {"tested_on": "MDA-MB-231", "assay": "Induction of apoptosis in human MDA-MB-231 cells assessed as cleavage of PARP at 0.75 umol/L incubated for 72 hrs by Western blot analysis", "format": "functional, cell-based", "settings": "dose 0.75 µmol/L"}, "MDA-MB-231 [2]": {"tested_on": "MDA-MB-231", "assay": "[…] in human MDA-MB-231 cells assessed as induction of LC3-II accumulation at 1 umol/L for 48 hrs by Western blot analysis", "format": "functional, cell-based", "settings": "dose 1.0 µmol/L"}, "MDA-MB-231 [3]": {"tested_on": "MDA-MB-231", "assay": "Induction of apoptosis in human MDA-MB-231 cells assessed as cleavage of caspase-3 at 0.75 umol/L incubated for 72 hrs by Western blot analysis", "format": "functional, cell-based", "settings": "dose 0.75 µmol/L"}, "MDA-MB-231 [4]": {"tested_on": "MDA-MB-231", "assay": "Induction of apoptosis in human MDA-MB-231 cells assessed as induction of cleavage of PARP at 10 to 20 umol/L incubated for 72 hrs by Western blot analysis", "format": "functional, cell-based", "settings": "dose 10-20 µmol/L"}, "HepG2 [5]": {"tested_on": "HepG2", "assay": "[…] in human HepG2 cells assessed as induction of LC3-II accumulation at 10 to 20 umol/L measured after 24 hrs by Western blot analysis", "format": "functional, cell-based", "settings": "dose 10-20 µmol/L", "summary_of_the_method": "(§1)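 A549 and HepG2 cells drug-treated with or without bafilomycin A1. Lysates made in Tris pH 7.5/NP-40 buffer with protease and phosphatase inhibitors, 25–50 μg run on 7–12% SDS-PAGE, probed for LC3B, ECL detection.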"}, "HepG2 [6]": {"tested_on": "HepG2", "assay": "Potentiation of sorafenib-induced anticancer activity in human HepG2 cells assessed as increase in cleaved PARP expression at 10 umol/L measured after 72 hrs by Western blot analysis", "format": "functional, cell-based", "settings": "dose 10.0 µmol/L", "summary_of_the_method": "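HepG2 cells given 5 μmol/l sorafenib, with or without 10 μmol/l compound, for 72 h. Whole-cell lysates immunoblotted for PARP1, LC3B and β-actin.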"}, "[7]": {"target": "Histone-lysine N-methyltransferase EZH2 (Homo sapiens) (UniProt Q15910)", "sequence (Q15910 whole entry, looked up)": "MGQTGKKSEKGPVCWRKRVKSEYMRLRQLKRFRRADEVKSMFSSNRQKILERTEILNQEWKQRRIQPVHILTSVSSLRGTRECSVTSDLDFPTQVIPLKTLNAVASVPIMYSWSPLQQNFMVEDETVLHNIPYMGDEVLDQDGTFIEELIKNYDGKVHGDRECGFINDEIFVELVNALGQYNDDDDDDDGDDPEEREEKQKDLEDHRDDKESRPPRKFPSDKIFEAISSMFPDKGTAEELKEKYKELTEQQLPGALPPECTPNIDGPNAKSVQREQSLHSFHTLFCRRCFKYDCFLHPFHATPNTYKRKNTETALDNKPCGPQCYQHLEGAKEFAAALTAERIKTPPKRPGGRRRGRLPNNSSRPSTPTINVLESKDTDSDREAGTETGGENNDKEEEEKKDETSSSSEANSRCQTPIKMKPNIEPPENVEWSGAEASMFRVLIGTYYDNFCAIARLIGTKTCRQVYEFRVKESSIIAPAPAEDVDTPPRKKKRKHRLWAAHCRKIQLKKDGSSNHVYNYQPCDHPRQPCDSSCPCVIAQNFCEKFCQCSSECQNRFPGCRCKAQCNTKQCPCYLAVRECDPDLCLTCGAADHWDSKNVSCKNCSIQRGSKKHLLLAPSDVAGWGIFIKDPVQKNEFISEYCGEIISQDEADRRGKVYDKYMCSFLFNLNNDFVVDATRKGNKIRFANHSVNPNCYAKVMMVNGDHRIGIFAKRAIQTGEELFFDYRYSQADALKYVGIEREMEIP", "assay": "Inhibition of EZH2 in human MDA-MB-231 cells assessed as reduction in H3K27-me3 level at 20 umol/L incubated for 72 hrs by Western blot analysis", "format": "cell-based", "settings": "dose 20.0 µmol/L"}, "HepG2 [8]": {"tested_on": "HepG2", "assay": "Potentiation of sorafenib-induced anticancer activity in human HepG2 cells at 10 umol/L measured after 72 hrs by MTT assay", "format": "functional, cell-based", "settings": "dose 10.0 µmol/L", "summary_of_the_method": "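HepG2 cells given a range of sorafenib doses, with or without 10 μmol/l compound, for 72 h. Viability by MTT (0.5 mg/ml, 4 h, DMSO, A550). Student's t-test against untreated cells.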"}, "MDA-MB-231 [9]": {"tested_on": "MDA-MB-231", "assay": "Induction of autophagy in human MDA-MB-231 cells assessed as change in total LAMP2 expression at 20 umol/L measured after 24 hrs by Western blot analysis", "format": "toxicity, cell-based", "settings": "mda-mb-231, 24 h, 20 µM, dose 20 µmol/L"}, "A549 [10]": {"tested_on": "A549", "assay": "[…] in human A549 cells assessed as induction of LC3-II accumulation at 10 to 20 umol/L measured after 24 hrs by Western blot analysis", "format": "functional, cell-based", "settings": "dose 10-20 µmol/L", "summary_of_the_method": "as §1"}, "[11]": {"target": "Histone-lysine N-methyltransferase EZH2 (Homo sapiens) (UniProt Q15910)", "assay": "Inhibition of EZH2 in human HepG2 cells assessed as reduction in H3K27-me3 level at 20 umol/L incubated for 72 hrs by Western blot analysis", "format": "cell-based", "settings": "dose 20.0 µmol/L"}, "HepG2 [12]": {"tested_on": "HepG2", "assay": "Cytotoxicity against human HepG2 cells assessed as effect on cell viability incubated for 72 hrs by MTT analysis", "format": "functional, cell-based", "summary_of_the_method": "(§2)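 Cells in DMEM with 10% FBS at 37°C, 5% CO2, plated in 96-well plates and drug-treated for 72 h. MTT 0.5 mg/ml added for 4 h, formazan dissolved in DMSO, absorbance read at 550 nm. Means and SDs; Student's t-test.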"}, "MDA-MB-231 [13]": {"tested_on": "MDA-MB-231", "assay": "Cytotoxicity against human MDA-MB-231 cells assessed as cell viability at 5 umol/L after 72 hrs by MTT analysis relative to control", "format": "functional", "settings": "MDA-MB-231, 72 h, dose 5 µmol/L, read-out: Activity", "summary_of_the_method": "as §2"}, "[14]": {"target": "Histone-lysine N-methyltransferase EZH2 (Homo sapiens) (UniProt Q15910)", "assay": "Inhibition of EZH2 in human A549 cells assessed as reduction in H3K27-me3 level at 20 umol/L incubated for 72 hrs by Western blot analysis", "format": "cell-based", "settings": "dose 20.0 µmol/L"}, "MDA-MB-231 [15]": {"tested_on": "MDA-MB-231", "assay": "Induction of autophagy in human MDA-MB-231 cells assessed as induction of LC3-II accumulation at 10 to 20 umol/L incubated for 24 hrs by Western blot analysis", "format": "functional, cell-based", "settings": "dose 10-20 µmol/L"}, "MDA-MB-231 [16]": {"tested_on": "MDA-MB-231", "assay": "Induction of autophagy in human MDA-MB-231 cells assessed as change in total LAMP2 expression at 20 umol/L measured after 24 hrs in presence of bafilomycin A1 by Western blot analysis", "format": "toxicity, cell-based", "settings": "mda-mb-231, 24 h, 20 µM, dose 20 µmol/L"}, "MDA-MB-231 [17]": {"tested_on": "MDA-MB-231", "assay": "Induction of autophagy in human MDA-MB-231 cells assessed as reduction in expression of p62 at 20 umol/L incubated for 24 hrs by Western blot analysis", "format": "functional, cell-based", "settings": "dose 20.0 µmol/L"}, "HepG2 [18]": {"tested_on": "HepG2", "assay": "Cytotoxicity against human HepG2 cells assessed as effect on cell viability after 72 hrs by MTT analysis", "format": "functional, cell-based", "summary_of_the_method": "as §2"}, "MDA-MB-231 [19]": {"tested_on": "MDA-MB-231", "assay": "Cytotoxicity against human MDA-MB-231 cells assessed as reduction in cell viability at >5 umol/L after 72 hrs by MTT analysis", "format": "functional, cell-based", "settings": "dose > 5.0 µmol/L", "summary_of_the_method": "as §2"}, "HepG2 [20]": {"tested_on": "HepG2", "assay": "[…] in human HepG2 cells assessed as induction of LC3-II accumulation at 10 to 20 umol/L measured after 24 hrs in presence of bafilomycin A1 by Western blot analysis", "format": "functional, cell-based", "settings": "dose 10-20 µmol/L", "summary_of_the_method": "as §1"}, "MDA-MB-231 [21]": {"tested_on": "MDA-MB-231", "assay": "Induction of apoptosis in human MDA-MB-231 cells assessed as induction of cleavage of caspase-3 at 10 to 20 umol/L incubated for 72 hrs by Western blot analysis", "format": "functional, cell-based", "settings": "dose 10-20 µmol/L"}, "A549 [22]": {"tested_on": "A549", "assay": "[…] in human A549 cells assessed as induction of LC3-II accumulation at 10 to 20 umol/L measured after 24 hrs in presence of bafilomycin A1 by Western blot analysis", "format": "functional, cell-based", "settings": "dose 10-20 µmol/L", "summary_of_the_method": "as §1"}, "HepG2 [23]": {"tested_on": "HepG2", "assay": "Induction of autophagy in human HepG2 cells assessed as accumulation of LC3-II at 10 umol/L measured after 24 hrs by Western blot analysis", "format": "functional, cell-based", "settings": "dose 10.0 µmol/L", "summary_of_the_method": "(§3)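 HepG2 cells given 2.5–10 μmol/l sorafenib for 24 h; whole-cell lysates immunoblotted for EZH2, LC3B and GAPDH, with ECL detection.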"}, "HepG2 [24]": {"tested_on": "HepG2", "assay": "Anticancer activity in human HepG2 cells assessed as inhibition of EZH2 expression measured after 24 hrs by Western blot analysis", "format": "functional, cell-based", "settings": "dose 2.5-10 µmol/L", "summary_of_the_method": "as §3"}}, "note": "Active and inactive are the calls of the source. The rule behind the calls is not given here.", "data": [{"smiles": "COc1cccc2c1C(=O)c1c(O)c3c(c(O)c1C2=O)C[C@@](O)(C(=O)CO)C[C@@H]3O[C@H]1C[C@H](N)[C@H](O)[C@H](C)O1", "values": [{"measurement": "Activity", "setting": "MDA-MB-231 [1]", "result": "Active"}, {"measurement": "Activity", "setting": "MDA-MB-231 [2]", "result": "Active"}, {"measurement": "Activity", "setting": "MDA-MB-231 [3]", "result": "Active"}]}, {"smiles": "CC(=O)O[C@H]1C(=O)[C@@]2(C)[C@H]([C@H](OC(=O)c3ccccc3)[C@]3(O)C[C@H](OC(=O)[C@H](O)[C@@H](NC(=O)c4ccccc4)c4ccccc4)C(C)=C1C3(C)C)[C@]1(OC(C)=O)CO[C@@H]1C[C@@H]2O", "values": [{"measurement": "Activity", "setting": "MDA-MB-231 [2]", "result": "Active"}]}, {"smiles": "Nc1nccc2c1ncn2[C@@H]1C=C(CO)[C@@H](O)[C@H]1O", "values": [{"measurement": "Activity", "setting": "MDA-MB-231 [4]", "result": "Active"}, {"measurement": "Activity", "setting": "HepG2 [5]", "result": "inactive"}, {"measurement": "Activity", "setting": "HepG2 [6]", "result": "inactive"}, {"measurement": "inhibition", "setting": "[7]", "result": "Active"}, {"measurement": "Activity", "setting": "HepG2 [8]", "result": "inactive"}, {"measurement": "Activity", "setting": "MDA-MB-231 [9]", "result": "Non-Toxic"}, {"measurement": "Activity", "setting": "A549 [10]", "result": "inactive"}, {"measurement": "inhibition", "setting": "[11]", "result": "Active"}, {"measurement": "Activity", "setting": "HepG2 [12]", "result": "Active"}, {"measurement": "viability at 5 µM", "setting": "MDA-MB-231 [13]", "result": 67, "unit": "%"}, {"measurement": "inhibition", "setting": "[14]", "result": "Active"}, {"measurement": "Activity", "setting": "MDA-MB-231 [15]", "result": "inactive"}, {"measurement": "Activity", "setting": "MDA-MB-231 [16]", "result": "Non-Toxic"}, {"measurement": "Activity", "setting": "MDA-MB-231 [17]", "result": "Active"}, {"measurement": "Activity", "setting": "HepG2 [18]", "result": "Active"}, {"measurement": "Activity", "setting": "MDA-MB-231 [19]", "result": "inactive"}, {"measurement": "Activity", "setting": "HepG2 [20]", "result": "inactive"}, {"measurement": "Activity", "setting": "MDA-MB-231 [21]", "result": "inactive"}, {"measurement": "Activity", "setting": "A549 [22]", "result": "inactive"}]}, {"smiles": "CNC(=O)c1cc(Oc2ccc(NC(=O)Nc3ccc(Cl)c(C(F)(F)F)c3)cc2)ccn1", "values": [{"measurement": "Activity", "setting": "HepG2 [23]", "result": "Active"}, {"measurement": "inhibition", "setting": "HepG2 [24]", "result": "Active"}]}]}
